Key:
Influenza A virus [1] = assay: Antiviral activity against Influenza A virus A/PR/8/34(H1N1) infected in MDCK cells after 3 days by MTS assay; format: functional, organism-based, A/Puerto Rico/8/1934(H1N1); details: Influenza A virus, A/Puerto Rico/8/1934(H1N1), MDCK, 72 h
In short: (§1)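 Semi-confluent MDCK cells were infected at an MOI of 0.0004 PFU/cell in Ultra-MDCK infection medium with 2 μg/mL TPCK-trypsin, together with compounds. After 3 days at 35 °C, CPE was scored by microscopy and confirmed by MTS formazan viability. EC50 is the concentration giving 50% inhibition of virus-induced CPE. Values are means of two to five independent tests.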

[2] = Selectivity index, ratio of MCC for MDCK cells to EC50 for Influenza A virus A/Virginia/ATCC3/2009(H1N1pdm) infected in MDCK cells assessed as reduction in virus-induced cytopathic effect by microscopic method; format: toxicity, cell-based; details: dog, read-out: Selectivity Index
In short: (§2)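 Selectivity index is MCC divided by EC50. MCC comes from microscopy of mock-infected MDCK cells. EC50 comes from microscopic scoring of virus-induced CPE in MDCK cells infected at an MOI of 0.0004 PFU/cell with TPCK-trypsin. Both readings were taken after 3 days at 35 °C.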

Influenza B virus [3] = assay: Antiviral activity against Influenza B virus B/Ned/537/05 infected in MDCK cells assessed as reduction in virus-induced cytopathic effect after 3 days by microscopic method; format: functional, organism-based; details: B/Ned/537/05, MDCK, 72 h
In short: (§3)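 Semi-confluent MDCK cells were infected at an MOI of 0.0004 PFU/cell in Ultra-MDCK infection medium with 2 μg/mL TPCK-trypsin, together with compounds. After 3 days at 35 °C, CPE was scored by microscopy and confirmed by MTS formazan viability. Values are means of two to five independent tests.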

Influenza A virus [4] = assay: Antiviral activity against Influenza A virus A/PR/8/34(H1N1) infected in MDCK cells assessed as reduction in virus-induced cytopathic effect after 3 days by microscopic method; format: functional, organism-based, A/Puerto Rico/8/1934(H1N1); details: Influenza A virus, A/Puerto Rico/8/1934(H1N1), MDCK, 72 h; in short: as §1
Influenza A virus [5] = assay: Antiviral activity against Influenza A virus A/Virginia/ATCC3/2009(H1N1pdm) infected in MDCK cells assessed as reduction in virus-induced cytopathic effect after 3 days by microscopic method; format: functional, organism-based, Influenza A virus (A/Virginia/03/2009(H1N1)); details: 72 h; in short: as §1
[6] = Selectivity index, ratio of MCC for MDCK cells to EC50 for Influenza A virus A/PR/8/34(H1N1) infected in MDCK cells assessed as reduction in virus-induced cytopathic effect by microscopic method; format: toxicity, cell-based; details: dog, read-out: Selectivity Index; in short: as §2
[7] = Selectivity index, ratio of MCC for MDCK cells to EC50 for Influenza A virus A/HK/7/87(H3N2) infected in MDCK cells assessed as reduction in virus-induced cytopathic effect by microscopic method; format: toxicity, cell-based; details: dog, read-out: Selectivity Index; in short: as §2
[8] = Selectivity index, ratio of MCC for MDCK cells to EC50 for Influenza B virus B/Ned/537/05 infected in MDCK cells assessed as reduction in virus-induced cytopathic effect by microscopic method; format: toxicity, cell-based; details: dog, read-out: Selectivity Index; in short: as §2
[9] = Cytotoxicity against MDCK cells assessed as alteration in cell morphology after 3 days by microscopic method; format: cell-based, Canis lupus familiaris; details: dog
In short: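 Mock-infected MDCK cells were treated with compounds in parallel with the antiviral assay, 3 days at 35 °C. MCC is the concentration causing minimal change in cell morphology by microscopy. CC50 is the 50% cytotoxic concentration by MTS formazan viability assay.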

Influenza A virus [10] = assay: Antiviral activity against Influenza A virus A/Virginia/ATCC3/2009(H1N1pdm) infected in MDCK cells after 3 days by MTS assay; format: functional, organism-based, Influenza A virus (A/Virginia/03/2009(H1N1)); details: 72 h; in short: as §1
H3N2 subtype [11] = assay: Antiviral activity against Influenza A virus A/HK/7/87(H3N2) infected in MDCK cells after 3 days by MTS assay; format: functional, organism-based; details: A/Hong Kong/7/1987(H3N2), 72 h; in short: as §1
H3N2 subtype [12] = assay: Antiviral activity against Influenza A virus A/HK/7/87(H3N2) infected in MDCK cells assessed as reduction in virus-induced cytopathic effect after 3 days by microscopic method; format: functional, organism-based; details: A/Hong Kong/7/1987(H3N2), 72 h; in short: as §1
[13] = Selectivity index, ratio of MCC for MDCK cells to EC50 for Influenza B virus B/HK/05/72 infected in MDCK cells assessed as reduction in virus-induced cytopathic effect by microscopic method; format: toxicity, cell-based; details: dog, read-out: Selectivity Index; in short: as §2
MDCK = assay: (§4) Cytotoxicity against MDCK cells assessed as reduction in cell viability after 3 days by MTS assay; format: cell-based, Canis lupus familiaris; details: dog, mdck, 72 h
Influenza B virus [14] = assay: Antiviral activity against Influenza B virus B/Ned/537/05 infected in MDCK cells after 3 days by MTS assay; format: functional, organism-based; details: B/Ned/537/05, MDCK, 72 h; in short: as §3
Influenza B virus [15] = assay: Antiviral activity against Influenza B virus B/HK/05/72 infected in MDCK cells assessed as reduction in virus-induced cytopathic effect after 3 days by microscopic method; format: functional, organism-based; details: B/Hong Kong/05/1972, MDCK, 72 h; in short: as §1
Influenza B virus [16] = assay: Antiviral activity against Influenza B virus B/HK/05/72 infected in MDCK cells after 3 days by MTS assay; format: functional, organism-based; details: B/Hong Kong/05/1972, MDCK, 72 h; in short: as §1
[17] = as §4; format: cell-based, Canis lupus familiaris; details: dog, MDCK cells

| SMILES | EC50 (Influenza A virus [1]) [µM] | selectivity ratio [2] | EC50 (Influenza B virus [3]) [µM] | EC50 (Influenza A virus [4]) [µM] | EC50 (Influenza A virus [5]) [µM] | selectivity ratio [6] | selectivity ratio [7] | selectivity ratio [8] | MCC at 72 h [9] [µM] | EC50 (Influenza A virus [10]) [µM] | EC50 (H3N2 subtype [11]) [µM] | EC50 (H3N2 subtype [12]) [µM] | selectivity ratio [13] | CC50 (MDCK) [µM] | EC50 (Influenza B virus [14]) [µM] | EC50 (Influenza B virus [15]) [µM] | EC50 (Influenza B virus [16]) [µM] | CC50 at 72 h [17] [µM] |
| --- | --- | --- | --- | --- | --- | --- | --- | --- | --- | --- | --- | --- | --- | --- | --- | --- | --- | --- |
| CC(=O)N[C@H]1[C@H](O[C@@H]2c3ccc(c(Cl)c3)Oc3cc4cc(c3O)Oc3ccc(cc3Cl)C[C@H]3NC(=O)[C@H](N5C(=O)C(SC[C@H]6O[C@@H]7OC(C)(C)O[C@@H]7[C@H]7OC(C)(C)O[C@H]76)=C(SC[C@H]6O[C@@H]7OC(C)(C)O[C@@H]7[C@H]7OC(C)(C)O[C@H]76)C5=O)c5ccc(O)c(c5)Oc5cc(O)cc(c5)[C@H](NC3=O)C(=O)N[C@H]4C(O)N[C@H]3C(=O)N[C@H]2C(=O)N[C@@H](C(=O)O)c2cc(O)cc(O)c2-c2cc3ccc2O)O[C@H](CO)[C@@H](O)[C@@H]1O (stereo not given in full) | 9.1 | 5 | > 100 | > 100 | 2.1 | 5 | 5 | 5 | 20 | 2.2 | 1.7 | 2.3 | 5 | 26 | 4.2 | – | – | – |
| CC(=O)N[C@H]1[C@H](O[C@@H]2c3ccc(c(Cl)c3)Oc3cc4cc(c3O)Oc3ccc(cc3Cl)C[C@H]3NC(=O)[C@H](n5cc(COc6cccc7ccccc67)nn5)c5ccc(O)c(c5)Oc5cc(O)cc(c5)[C@H](NC3=O)C(=O)N[C@H]4C(O)N[C@H]3C(=O)N[C@H]2C(=O)N[C@@H](C(=O)O)c2cc(O)cc(O)c2-c2cc3ccc2O)O[C@H](CO)[C@@H](O)[C@@H]1O (stereo not given in full) | 11 | – | – | 11 | 11 | – | – | – | 20 | 4.4 | 8 | 15 | – | – | – | 15 | 6.6 | 47 |
| CCCCCCCCOCc1cn([C@H]2C(=O)N[C@@H]3Cc4ccc(c(Cl)c4)Oc4cc5cc(c4O)Oc4ccc(cc4Cl)[C@@H](O[C@@H]4O[C@H](CO)[C@@H](O)[C@H](O)[C@H]4NC(C)=O)[C@H]4NC(=O)[C@H](NC(O)[C@@H]5NC(=O)[C@@H](NC3=O)c3cc(O)cc(c3)Oc3cc2ccc3O)c2ccc(O)c(c2)-c2c(O)cc(O)cc2[C@H](C(=O)O)NC4=O)nn1 (stereo not given in full) | 2.2 | – | – | > 100 | 1.8 | – | – | – | ≥ 4 | 1.9 | 1.5 | 2.1 | – | – | – | 1.8 | 1.9 | 13 |
| CC(=O)N[C@H]1[C@H](O[C@@H]2c3ccc(c(Cl)c3)Oc3cc4cc(c3O)Oc3ccc(cc3Cl)C[C@H]3NC(=O)[C@H](n5cc(CO[C@@H]6[C@H](OCc7ccccc7)[C@@H](OCc7ccccc7)[C@H](O[C@H]7[C@H](OCc8ccccc8)[C@@H](OCc8ccccc8)[C@H](Sc8ccccc8)O[C@@H]7COCc7ccccc7)O[C@@H]6COCc6ccccc6)nn5)c5ccc(O)c(c5)Oc5cc(O)cc(c5)[C@H](NC3=O)C(=O)N[C@H]4C(O)N[C@H]3C(=O)N[C@H]2C(=O)N[C@@H](C(=O)O)c2cc(O)cc(O)c2-c2cc3ccc2O)O[C@H](CO)[C@@H](O)[C@@H]1O (stereo not given in full) | > 100 | – | – | > 100 | 8.9 | – | – | – | ≥ 20 | 7.3 | 20 | 8.9 | – | – | – | 6.6 | 4 | > 100 |
| CCCCCCCCSC1=C(SCCCCCCCC)C(=O)N(Cc2cn(C3C(=O)N[C@@H]4Cc5ccc(c(Cl)c5)Oc5cc6cc(c5O)Oc5ccc(cc5Cl)[C@@H](O[C@@H]5O[C@H](CO)[C@@H](O)[C@H](O)[C@H]5NC(C)=O)[C@H]5NC(=O)[C@H](NC(O)[C@@H]6NC(=O)[C@@H](NC4=O)c4cc(O)cc(c4)Oc4cc3ccc4O)c3ccc(O)c(c3)-c3c(O)cc(O)cc3[C@H](C(=O)O)NC5=O)nn2)C1=O (stereo not given in full) | 12 | 10 | 6.7 | 9.2 | 4.4 | 10 | 10 | 10 | 73 | 3.4 | 6.3 | 8.9 | 10 | 49 | 7.2 | – | – | – |
| CCCCCCCCCCOCc1cn([C@H]2C(=O)N[C@@H]3Cc4ccc(c(Cl)c4)Oc4cc5cc(c4O)Oc4ccc(cc4Cl)[C@@H](O[C@@H]4O[C@H](CO)[C@@H](O)[C@H](O)[C@H]4NC(C)=O)[C@H]4NC(=O)[C@H](NC(O)[C@@H]5NC(=O)[C@@H](NC3=O)c3cc(O)cc(c3)Oc3cc2ccc3O)c2ccc(O)c(c2)-c2c(O)cc(O)cc2[C@H](C(=O)O)NC4=O)nn1 (stereo not given in full) | > 100 | – | – | > 100 | > 100 | – | – | – | 4 | > 100 | > 100 | > 100 | – | – | – | > 100 | > 100 | 3.7 |

Reference: ChEMBL document CHEMBL4270630
